From PubChem
Ba/F3 V617F tox – loss of viability in JAK2V617F-driven Ba/F3 cells; inhibition, % at 5.6 µM; Ba/F3 EpoR-JAK2V617F viability, ATP luminescence; actives 1.1% (n = 220,000); AID 1446;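 active = inhibition above the campaign mean plus 3 SD over all tested compounds, cut at about 24% in these data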;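 also: cytokine-independent growth of Ba/F3 cells driven by EpoR plus mutant JAK2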
BaF3 tox – parental Ba/F3 viability inhibition as JAK2V617F counter-screen; actives 1.1% (n = 220,000); CellTiter-Glo ATP luminescence; inhibition, % at 5.6 µM; AID 1486;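 active = inhibition above a per-campaign cutoff, the mean inhibition of all tested compounds plus 3 SD, cut at about 27% in these data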
Lmaj promast – inhibitors of Leishmania major promastigote growth; actives 9% (n = 200,000); inhibition, % at 10 µM; AID 1063; Leishmania major promastigotes, resazurin fluorescence viability; in the data active = inhibition above about 50%;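 also: promastigotes grown with compound for 44 hours at 28 °C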
MT stabilizer – microtubule stabilization, imaging screen. HeLa tubulin immunostaining HCS, 24 h; share of cells brighter than vehicle mean+2SD. % tubulin-high responders, % at 10 µM. actives 0.83% (n = 200,000);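 active = plate Z-score above 3 for both tubulin-high and condensed-nucleus cell shares, with cell loss under 80%, at 10 µM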;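 also: anti alpha tubulin signal scored within the nucleus-defined area of each cell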
bCat nuc transl – alters nuclear translocation of beta-catenin in HeLa cells; immunofluorescence imaging; nuclear translocation activity, % at 5 µM; actives 0.3% (n = 190,000); AID 1665;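 active = nuclear translocation activity above 50% at 5 µM, with a well cell count of 50 or more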;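 also: per-cell ratio of nuclear to cytoplasmic median beta-catenin stain intensity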
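assay system = human HeLa cells, endogenous beta-catenin | times = compound treatment 24 h, 37°C, 5% CO2 | detection = Anti-beta-catenin immunofluorescence on PFA-fixed, Triton-permeabilized cells, DAPI nuclei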
APP transl inh – APP translation inhibition; SH-SY5Y APP 5'UTR-luciferase reporter, luminescence; inhibition, % at 2 µM; actives 0.82% (n = 190,000);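 active = inhibition above a set limit, derived from the sample mean plus 3 SD, cut at about 45% in these data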
Numbers stand for hits. An excerpt weighted towards active compounds, which were near 9.6% of everything screened.

`CN(C)c1ccc(NC(=O)COC(=O)Cn2nnc3ccccc32)cc1` gave Ba/F3 V617F tox inactive, BaF3 tox inactive, Lmaj promast inactive, MT stabilizer inactive, bCat nuc transl inactive and APP transl inh inactive.
O=C(NC1CC(=O)c2sccc21)c1cccc(C(F)(F)F)c1 (stereo not drawn) was read as Ba/F3 V617F tox inactive, BaF3 tox inactive, Lmaj promast inactive, MT stabilizer inactive, bCat nuc transl inactive and APP transl inh inactive.
`Clc1ccc(Cn2cc(Br)cn2)cc1Cl` gave Ba/F3 V617F tox inactive, BaF3 tox inactive, Lmaj promast inactive, MT stabilizer inactive, bCat nuc transl inactive and APP transl inh inactive.
Screening O=C1CSC(c2ccc([N+](=O)[O-])cc2)N1CCN1CCCCC1 (stereo not drawn) returned Ba/F3 V617F tox inactive, BaF3 tox inactive, Lmaj promast 86, MT stabilizer inactive, bCat nuc transl inactive and APP transl inh inactive.
C/C(=N\OCC(=O)Nc1ccc2c(c1)OCCO2)c1ccc2c(c1)OCCO2 was read as Ba/F3 V617F tox inactive, BaF3 tox inactive, Lmaj promast inactive, MT stabilizer inactive, bCat nuc transl inactive and APP transl inh inactive.
For Cc1ccc(C(=O)/C=C/c2ccc(Br)cc2)o1 the results were Ba/F3 V617F tox inactive, BaF3 tox inactive, Lmaj promast 79, MT stabilizer inactive, bCat nuc transl inactive and APP transl inh inactive.
COc1ccc(CNC(=O)CCc2nc3cc(S(=O)(=O)N(C)C)ccc3n2C)cc1OC was read as Ba/F3 V617F tox inactive, BaF3 tox inactive, Lmaj promast inactive, MT stabilizer inactive, bCat nuc transl inactive and APP transl inh inactive.
`COc1ccc(CN2CCSCC2)cc1C` gave Ba/F3 V617F tox inactive, BaF3 tox inactive, Lmaj promast 78, MT stabilizer inactive, bCat nuc transl inactive and APP transl inh inactive.
Screening CC(=O)Nc1ccc2c(c1)CCCC2=O returned Ba/F3 V617F tox inactive, BaF3 tox inactive and bCat nuc transl inactive.
CCN(CC)CCN(C)Cc1ccc(Br)cc1 was read as Ba/F3 V617F tox inactive, BaF3 tox inactive, Lmaj promast 89.3, MT stabilizer inactive and bCat nuc transl inactive.
`O=S(=O)(/C=C/c1ccccc1)N1CCN(Cc2ccc3c(c2)OCO3)CC1` gave Ba/F3 V617F tox inactive, BaF3 tox inactive, Lmaj promast 85, MT stabilizer inactive, bCat nuc transl inactive and APP transl inh inactive.
`CCOC(=O)c1ccc(NC(=S)N(Cc2cccnc2)Cc2ccco2)cc1` gave Ba/F3 V617F tox inactive, BaF3 tox inactive, Lmaj promast 100, MT stabilizer inactive, bCat nuc transl inactive and APP transl inh inactive.
C#CC[N+](C)(C)CC#Cc1ccc(C)cc1 was read as Ba/F3 V617F tox 41.4, BaF3 tox 37.3, Lmaj promast inactive, MT stabilizer inactive, bCat nuc transl inactive and APP transl inh inactive.
Screening Cc1nccn1Cc1cccc2ccccc12 returned Ba/F3 V617F tox inactive, BaF3 tox inactive, Lmaj promast inactive, MT stabilizer inactive, bCat nuc transl inactive and APP transl inh inactive.
For O=C(CCCSc1ccccc1)Nc1nc(-c2ccco2)c(-c2ccco2)s1 the results were Ba/F3 V617F tox inactive, BaF3 tox inactive, Lmaj promast 74.9, MT stabilizer inactive and APP transl inh inactive.
`COc1ccc(NC(=O)Cn2nnc(-c3ccc(CN4CCOCC4)cc3)n2)c(OC)c1` gave Ba/F3 V617F tox inactive, BaF3 tox inactive, Lmaj promast 83, MT stabilizer inactive, bCat nuc transl inactive and APP transl inh inactive.
For c1ccc(-c2cccc(-c3ccccn3)n2)nc1 the results were Ba/F3 V617F tox 94, BaF3 tox 85, Lmaj promast 100, MT stabilizer inactive, bCat nuc transl inactive and APP transl inh 86.
Screening CCOC(=O)c1nc(Nc2ccc(Nc3ccccc3)cc2)c2ccccc2n1 returned Ba/F3 V617F tox inactive, BaF3 tox inactive, Lmaj promast inactive, MT stabilizer inactive, bCat nuc transl inactive and APP transl inh inactive.
COc1cc(C=Nc2cccc(C)c2)c(O)c([N+](=O)[O-])c1 was read as Ba/F3 V617F tox inactive, BaF3 tox inactive, Lmaj promast 68, MT stabilizer inactive and APP transl inh inactive.
C#CCNC(=O)C1=C[C@@H](C(C)(C)C)C[C@@H](OCc2ccc(CO)cc2)O1 was read as Ba/F3 V617F tox inactive, BaF3 tox inactive, Lmaj promast 98.3, MT stabilizer inactive, bCat nuc transl inactive and APP transl inh inactive.
For C[N+](C)(C)CCN(Cc1ccc(Cl)cc1)c1ccccn1 the results were Ba/F3 V617F tox 33, BaF3 tox 29, Lmaj promast inactive, MT stabilizer inactive and APP transl inh inactive.
O=C(N=Nc1c(O)[nH]c2ccccc12)c1ccccc1NS(=O)(=O)c1cccs1 was read as Ba/F3 V617F tox inactive, BaF3 tox inactive, Lmaj promast 68, MT stabilizer inactive, bCat nuc transl inactive and APP transl inh inactive.
Screening CN1CCc2c(sc3c2C(=O)NC(c2cn(Cc4ccccc4)c4ccccc24)N3)C1 (stereo not drawn) returned Ba/F3 V617F tox inactive, BaF3 tox inactive, Lmaj promast 100, MT stabilizer inactive, bCat nuc transl inactive and APP transl inh inactive.
`COCCn1c(-c2ccc(OC)cc2)cnc1SCC(=O)Nc1cccc2ccccc12` gave Ba/F3 V617F tox inactive, BaF3 tox inactive, Lmaj promast 77.3, MT stabilizer inactive, bCat nuc transl inactive and APP transl inh inactive.
CCOC(=O)c1cc(C)nc(Sc2ccc(C)cc2)c1C#N was read as Ba/F3 V617F tox inactive, BaF3 tox inactive and bCat nuc transl inactive.
Screening NC(=O)CSc1nnc(Cc2ccc3c(c2)OCO3)o1 returned Ba/F3 V617F tox inactive, BaF3 tox inactive, Lmaj promast inactive, MT stabilizer inactive, bCat nuc transl inactive and APP transl inh inactive.
CCCCN1C(=O)/C(=C/C=C2\Oc3ccccc3N2CC)SC1=S was read as Ba/F3 V617F tox inactive, BaF3 tox inactive, Lmaj promast inactive, MT stabilizer inactive, bCat nuc transl inactive and APP transl inh inactive.
`COc1ccc(CNc2nc3nc4c(c(=O)n3[nH]2)CCC4)cc1` gave Ba/F3 V617F tox inactive, BaF3 tox inactive, Lmaj promast inactive, MT stabilizer inactive, bCat nuc transl inactive and APP transl inh inactive.
Screening O=C(Nc1ccccc1)c1ccsc1 returned Ba/F3 V617F tox inactive, BaF3 tox inactive, Lmaj promast inactive, MT stabilizer inactive, bCat nuc transl inactive and APP transl inh inactive.
COc1cccc(-c2nn(C)c3sc(C(=O)N4CCOCC4)cc23)c1 was read as Ba/F3 V617F tox inactive, BaF3 tox inactive, Lmaj promast inactive, MT stabilizer inactive, bCat nuc transl inactive and APP transl inh inactive.
CSCCC(NS(=O)(=O)c1ccc(Cl)cc1)C(=O)OCc1cccc(Cl)c1 (stereo not drawn) was read as Ba/F3 V617F tox inactive, BaF3 tox inactive, Lmaj promast 96.9, MT stabilizer inactive, bCat nuc transl inactive and APP transl inh inactive.
For Cc1[nH]nc(N=Cc2c(O)n(C)c(=O)n(C)c2=O)c1-c1ccccc1 the results were bCat nuc transl inactive.
